≈ marks a conversion by molar mass, not a printed value. Each block holds one molecule with its values, some of them ahead of it.
Columns and labels:
Plasmodium falciparum = assay: Antimalarial activity against Plasmodium falciparum 3D7A infected in human RBC after 48 hrs by [3H]-hypoxanthine incorporation assay; type: functional
serum albumin = serum albumin (Homo sapiens, UniProt P02768); assay: Binding affinity to human serum albumin by HPLC method; type: ADME; conditions: read-out: PB (converted)
Sequence of serum albumin (P02768 whole entry): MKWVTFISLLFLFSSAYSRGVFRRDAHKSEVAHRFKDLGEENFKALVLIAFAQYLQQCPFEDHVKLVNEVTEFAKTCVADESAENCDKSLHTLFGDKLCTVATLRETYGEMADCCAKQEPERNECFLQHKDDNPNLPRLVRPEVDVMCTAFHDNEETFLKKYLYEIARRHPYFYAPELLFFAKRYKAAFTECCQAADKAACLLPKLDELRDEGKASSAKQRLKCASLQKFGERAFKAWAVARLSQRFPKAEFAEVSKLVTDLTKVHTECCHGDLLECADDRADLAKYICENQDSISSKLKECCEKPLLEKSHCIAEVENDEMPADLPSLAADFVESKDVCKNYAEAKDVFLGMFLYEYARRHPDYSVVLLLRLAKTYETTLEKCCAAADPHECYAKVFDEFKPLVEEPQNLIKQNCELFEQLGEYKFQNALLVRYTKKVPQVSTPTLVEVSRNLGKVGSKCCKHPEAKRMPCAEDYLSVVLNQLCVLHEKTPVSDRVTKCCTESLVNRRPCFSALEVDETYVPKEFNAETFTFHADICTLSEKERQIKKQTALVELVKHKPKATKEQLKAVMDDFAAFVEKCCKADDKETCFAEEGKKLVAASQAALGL

[1] = Equilibrium solubility of compound in FaSSIF after 24 hrs by LC-MS method; type: physicochemical
[2] = Equilibrium solubility of compound in FeSSIF after 24 hrs by LC-MS method; type: physicochemical
[3] = Volume of distribution in CD1 mouse at […], iv as bolus dose by LC-MS/MS method; type: ADME, organism-based; conditions: in vivo
[4] = Clearance in CD1 mouse at […], iv as bolus dose by LC-MS/MS method; type: ADME, organism-based; conditions: in vivo
[5] = Half life in CD1 mouse at […], iv as bolus dose by LC-MS/MS method; type: ADME, organism-based; conditions: in vivo
[6] = Cmax in CD1 mouse at 11.512 mg/kg administered via oral gavage by LC-MS/MS method; type: ADME, organism-based; parameters: dose 11.512 mg/kg, route oral; conditions: in vivo, 11.51 mg/kg
Summary of the method: (§1)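 Specific pathogen-free female CD1 (Hsd:ICR) mice, 8 to 10 weeks old. Each compound was given as an intravenous dose and an oral dose at the levels listed. Parameters reported: Vd, clearance, t1/2, Cmax, Tmax, AUC0-t, AUC∞ and %F.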

[7] = Tmax in CD1 mouse at 11.512 mg/kg administered via oral gavage by LC-MS/MS method; type: ADME, organism-based; conditions: in vivo
Summary of the method: (§2)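 Specific pathogen-free female CD1 (Hsd:ICR) mice, 8–10 weeks old, housed in the institutional animal facility. Each compound was given intravenously at a low dose and orally at a higher dose. Vd, clearance, t1/2, Cmax, Tmax, AUC0-t, AUC∞ and %F were derived from plasma exposure after each route.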

[8] = AUC (0 to t) in CD1 mouse at 11.512 mg/kg administered via oral gavage by LC-MS/MS method; type: ADME, organism-based; conditions: in vivo; summary of the method: as §1
[9] = AUC (infinity) in CD1 mouse at 11.512 mg/kg administered via oral gavage by LC-MS/MS method; type: ADME, organism-based; parameters: dose 11.512 mg/kg, time infinity, route oral; conditions: in vivo, 11.51 mg/kg; summary of the method: as §1
[10] = Oral bioavailability in CD1 mouse at 11.512 mg/kg administered via gavage by LC-MS/MS method; type: ADME, organism-based; conditions: in vivo; summary of the method: as §1
Plasmodium yoelii = assay: Schizontocidal activity against Plasmodium yoelii infected in CD1 mouse administered via oral gavage as qd for 4 days starting 1 hr post infection by YOYO-1 dye-based flow cytometric method; type: functional
Summary of the method: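 Blood schizontocidal activity was tested in a modified 4-day suppressive test in mice infected with P. yoelii. Four oral doses were given by gavage over four days.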

[11] = Volume of distribution in CD1 mouse at 0.192 mg/kg, iv as bolus dose by LC-MS/MS method; type: ADME, organism-based; conditions: in vivo; summary of the method: as §2
[12] = Clearance in CD1 mouse at 0.192 mg/kg, iv as bolus dose by LC-MS/MS method; type: ADME, organism-based; conditions: in vivo; summary of the method: as §1
[13] = Half life in CD1 mouse at 0.192 mg/kg, iv as bolus dose by LC-MS/MS method; type: ADME, organism-based; conditions: in vivo; summary of the method: as §1
[14] = Cmax in CD1 mouse at 10.36 mg/kg administered via oral gavage by LC-MS/MS method; type: ADME, organism-based; parameters: dose 10.36 mg/kg, route oral; conditions: in vivo; summary of the method: as §1
[15] = Tmax in CD1 mouse at 10.36 mg/kg administered via oral gavage by LC-MS/MS method; type: ADME, organism-based; conditions: in vivo; summary of the method: as §2
[16] = AUC (0 to t) in CD1 mouse at 10.36 mg/kg administered via oral gavage by LC-MS/MS method; type: ADME, organism-based; conditions: in vivo; summary of the method: as §1
[17] = AUC (infinity) in CD1 mouse at 10.36 mg/kg administered via oral gavage by LC-MS/MS method; type: ADME, organism-based; parameters: dose 10.36 mg/kg, route oral, time infinity; conditions: in vivo; summary of the method: as §1
[18] = Oral bioavailability in CD1 mouse at 10.36 mg/kg administered via gavage by LC-MS/MS method; type: ADME, organism-based; conditions: in vivo; summary of the method: as §1
[19] = Volume of distribution in CD1 mouse at 0.17 mg/kg, iv as bolus dose by LC-MS/MS method; type: ADME, organism-based; conditions: in vivo; summary of the method: as §2
[20] = Clearance in CD1 mouse at 0.17 mg/kg, iv as bolus dose by LC-MS/MS method; type: ADME, organism-based; conditions: in vivo; summary of the method: as §1
[21] = Half life in CD1 mouse at 0.17 mg/kg, iv as bolus dose by LC-MS/MS method; type: ADME, organism-based; conditions: in vivo; summary of the method: as §1
[22] = Cmax in CD1 mouse at 10.757 mg/kg administered via oral gavage by LC-MS/MS method; type: ADME, organism-based; parameters: dose 10.757 mg/kg, route oral; conditions: in vivo, 10.76 mg/kg; summary of the method: as §1
[23] = Tmax in CD1 mouse at 10.757 mg/kg administered via oral gavage by LC-MS/MS method; type: ADME, organism-based; conditions: in vivo; summary of the method: as §2
[24] = AUC (0 to t) in CD1 mouse at 10.757 mg/kg administered via oral gavage by LC-MS/MS method; type: ADME, organism-based; conditions: in vivo; summary of the method: as §1
[25] = AUC (infinity) in CD1 mouse at 10.757 mg/kg administered via oral gavage by LC-MS/MS method; type: ADME, organism-based; parameters: dose 10.757 mg/kg, route oral, time infinity; conditions: in vivo, 10.76 mg/kg; summary of the method: as §1
[26] = Oral bioavailability in CD1 mouse at 10.757 mg/kg administered via gavage by LC-MS/MS method; type: ADME, organism-based; conditions: in vivo; summary of the method: as §1
[27] = Cmax in CD1 mouse at 8.3 mg/kg administered via oral gavage by LC-MS/MS method; type: ADME, organism-based; parameters: dose 8.3 mg/kg, route oral; conditions: in vivo; summary of the method: as §1
[28] = Tmax in CD1 mouse at 8.3 mg/kg administered via oral gavage by LC-MS/MS method; type: ADME, organism-based; conditions: in vivo; summary of the method: as §2
[29] = AUC (0 to t) in CD1 mouse at 8.3 mg/kg administered via oral gavage by LC-MS/MS method; type: ADME, organism-based; conditions: in vivo; summary of the method: as §1
[30] = AUC (infinity) in CD1 mouse at 8.3 mg/kg administered via oral gavage by LC-MS/MS method; type: ADME, organism-based; parameters: dose 8.3 mg/kg, route oral, time infinity; conditions: in vivo; summary of the method: as §1
[31] = Oral bioavailability in CD1 mouse at 8.3 mg/kg administered via gavage by LC-MS/MS method; type: ADME, organism-based; conditions: in vivo; summary of the method: as §2

Structure (SMILES): Cc1[nH]c(C)c(-c2ccc(-c3ccc(OC(F)(F)F)cc3)nc2)c(=O)c1Br
IC50 (Plasmodium falciparum): 20 nM
fraction unbound (serum albumin): 0.04
Vd [11]: 0.91 L/kg
clearance [12]: 0.72 mL/min/kg
half-life [13]: 14.6 h
Cmax [14]: 4100 ng/mL
Tmax [15]: 10 h
AUC(0-t) [16]: 109 µg·h/mL
AUC(0-inf) [17]: 118 µg·h/mL
bioavailability [18]: 49.1%

Structure (SMILES): Cc1[nH]c(C)c(-c2ccc(-c3ccc(OC(F)(F)F)cc3)nc2)c(=O)c1Cl
IC50 (Plasmodium falciparum): 20 nM
fraction unbound (serum albumin): 0.04
Vd [19]: 0.85 L/kg
clearance [20]: 0.53 mL/min/kg
half-life [21]: 18.7 h
Cmax [22]: 2290 ng/mL
Tmax [23]: 10 h
AUC(0-t) [24]: 167 µg·h/mL
AUC(0-inf) [25]: 187 µg·h/mL
bioavailability [26]: 54.9%
ED50 (Plasmodium yoelii): 0.15 mg/kg

Structure (SMILES): Cc1[nH]c(C)c(-c2ccc(OCc3ccc(OC(F)(F)F)cc3)nc2)c(=O)c1Br
IC50 (Plasmodium falciparum): 19 nM
fraction unbound (serum albumin): 0.03

Stronger by IC50 (Plasmodium falciparum), values ahead:

IC50 (Plasmodium falciparum): 14 nM
fraction unbound (serum albumin): 0.03
Vd [3]: 1.26 L/kg
clearance [4]: 2.74 mL/min/kg
half-life [5]: 5.32 h
Cmax [27]: 300 ng/mL
Tmax [28]: 6 h
AUC(0-t) [29]: 5.6 µg·h/mL
AUC(0-inf) [30]: 5.6 µg·h/mL
bioavailability [31]: 11%
Structure (SMILES): Cc1[nH]c(C)c(-c2ccc(OCc3ccc(OC(F)(F)F)cc3)nc2)c(=O)c1Cl
ED50 (Plasmodium yoelii): 16.3 mg/kg

IC50 (Plasmodium falciparum): 10 nM
fraction unbound (serum albumin): 0.05
solubility thermodynamic at 24 h [1]: < 1 µg/mL
solubility thermodynamic at 24 h [2]: 1.33 µg/mL (≈ 3.35 µM)
Vd [3]: 0.75 L/kg
clearance [4]: 0.26 mL/min/kg
half-life [5]: 33.8 h
Cmax [6]: 6380 ng/mL
Tmax [7]: 10 h
AUC(0-t) [8]: 204 µg·h/mL
AUC(0-inf) [9]: 226 µg·h/mL
bioavailability [10]: 30%
Structure (SMILES): Cc1[nH]c(C)c(-c2ccc(-c3ccc(C(F)(F)F)cc3F)nc2)c(=O)c1Cl
ED50 (Plasmodium yoelii): 0.08 mg/kg

From ChEMBL document CHEMBL4043297, “Synthesis and Structure-Activity Relationships of the Novel Antimalarials 5-Pyridinyl-4(1 H)-Pyridones” (J Med Chem, 2018)
